The results in this text go back to ChEMBL document CHEMBL2021810, “Synthesis, anticancer activities, and cellular uptake studies of lipophilic derivatives of doxorubicin succinate” (J Med Chem, 2012).

Data set [1] relates to MDA-MB-468. The data set is described as follows: Growth inhibition of human MDA-MB-468 cells at 1 uM after 96 hrs by CellTiter assay. The class given is functional, cell-based.
The test system of data set [2] is SK-OV-3. The data set is described as follows: Inhibition of cell proliferation of human SKOV3 cells at 1 uM after 96 to 120 hrs by CellTiter assay. The class given is functional.
In data set [3] the test system is HT-29. The data set is described as follows: Inhibition of cell proliferation of human HT-29 cells at 1 uM by CellTiter assay. The class given is functional, cell-based. As to conditions: TDE = time-dependent effect.
Data set [4] concerns MDA-MB-361. The data set is described as follows: Inhibition of cell proliferation of human MDA-MB-361 cells at 1 uM by CellTiter assay. It counts as functional, cell-based. To be noted: TDE = time-dependent effect.
Data set [5] deals with CCRF-CEM. The data set is described as follows: Inhibition of cell proliferation of human CCRF-CEM cells at 1 uM by CellTiter assay. It counts as functional, cell-based. As to conditions: TDE = time-dependent effect.
For data set [6], the system named is MDA-MB-468. The data set is described as follows: Inhibition of cell proliferation of human MDA-MB-468 cells at 1 uM by CellTiter assay. To be noted: TDE = time-dependent effect. It counts as functional, cell-based.
Data set [7] concerns HT-29. Nature of the data set: Inhibition of cell proliferation of human HT-29 cells at 1 uM after 96 to 120 hrs by CellTiter assay. It counts as functional.
Data set [8] concerns MDA-MB-468. Nature of the data set: Inhibition of cell proliferation of human MDA-MB-468 cells at 1 uM after 96 to 120 hrs by CellTiter assay. It counts as functional.
For data set [9], the system named is MDA-MB-361. The data set is described as follows: Growth inhibition of human MDA-MB-361 cells at 1 uM after 96 hrs by CellTiter assay. The class given is functional, cell-based.
The subject of data set [10] is MDA-MB-361. The data set is described as follows: Inhibition of cell proliferation of human MDA-MB-361 cells at 1 uM after 96 to 120 hrs by CellTiter assay. The class given is functional.
Data set [11] deals with CCRF-CEM. The data set is described as follows: Inhibition of cell proliferation of human CCRF-CEM cells after 96 hrs by CellTiter assay. It counts as functional, cell-based.
The subject of data set [12] is SK-OV-3. The data set is described as follows: Inhibition of cell proliferation of human SKOV3 cells at 1 uM by CellTiter assay. The class given is functional, cell-based. As to conditions: TDE = time-dependent effect.
Data set [13] concerns HT-29. Nature of the data set: Growth inhibition of human HT-29 cells at 1 uM after 96 hrs by CellTiter assay. The class given is functional, cell-based.
Data set [14] relates to CCRF-CEM. Nature of the data set: Inhibition of cell proliferation of human CCRF-CEM cells at 1 uM after 96 to 120 hrs by CellTiter assay. It counts as functional.
The subject of data set [15] is SK-OV-3. Nature of the data set: Growth inhibition of human SKOV3 cells at 1 uM after 96 hrs by CellTiter assay. The class given is functional, cell-based.
Data set [16] relates to CCRF-CEM. Nature of the data set: Growth inhibition of human CCRF-CEM cells at 1 uM after 96 hrs by CellTiter assay. The class given is functional, cell-based.
The test system of data set [17] is SK-OV-3. Nature of the data set: Cytotoxicity against human SKOV3 cells after 48 hrs. It counts as functional, cell-based. As to conditions: SK-OV-3, 48 h.
The nature of data set [18]: Drug uptake in doxorubicin-resistant human SKOV3 cell nucleus at 5 uM after 1 hr by confocal microscopic analysis. As to conditions: sk-ov-3, 1 h. The class given is ADME, cell-based. A digest of the protocol:
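Coverslip-grown SK-OV-3 cells (seeded overnight, EMEM) treated with 5 μM compound in opti-MEM for 1 h at 37 °C, PBS-washed three times, mounted and imaged by laser scanning confocal microscopy using rhodamine and phase contrast channels for Dox fluorescence.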

Data set [19] can be described thus: Cellular uptake in doxorubicin-resistant human SKOV3 cells at 5 uM incubated for 1 hr followed by incubation with fresh media for 24 hrs measured by confocal microscopic analysis. The class given is ADME, cell-based, Cytoplasm. To be noted: sk-ov-3, 1 h. A digest of the protocol:
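SK-OV-3 cells seeded overnight on coverslips in EMEM, exposed to 5 μM compound in opti-MEM for 1 h at 37 °C, washed, then kept in fresh serum-containing medium 24 h; PBS-washed and imaged by laser scanning confocal microscopy, rhodamine and phase contrast channels.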

Data set [20] concerns MDA-MB-468. Nature of the data set: Inhibition of cell proliferation of human MDA-MB-468 cells at 1 uM after 120 hrs by CellTiter assay. It counts as functional. To be noted: MDA-MB-468, 120 h.
In data set [21] the target is DNA topoisomerase 2-alpha (Homo sapiens) (UniProt P11388). As to conditions: 5 uM.
The test system of data set [22] is SK-OV-3. Nature of the data set: Cytotoxicity against human SKOV3 cells at 10 uM incubated for 2 hrs followed by incubation in compound-free medium for 72 hrs by MTT assay. The class given is functional. The essentials:
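SK-OV-3 cells plated overnight at 5000 cells/well; exposed to compound (up to 10 μM), then medium replaced with drug-free medium for 72 h; MTT added 2 h, formazan read at 490 nm; % cytotoxicity = (OD untreated − OD treated)/OD untreated × 100.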

Data set [23] deals with DNA topoisomerase 2-alpha (Homo sapiens) (UniProt P11388). The data set is described as follows: Inhibition of topoisomerase 2-mediated KDNA decatenation at 25 uM after 30 mins by gel electrophoretic analysis. The essentials:
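Eukaryotic Topo II decatenation of kDNA (0.1 μg) in Tris-HCl 50 mM pH 8.0, NaCl 150 mM, MgCl2 10 mM, DTT 0.5 mM, ATP 2 mM with compound at 1–25 μM final, 30 min at 37 °C; stopped with sarkosyl buffer; products resolved on 1% agarose with ethidium bromide.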

The source made the active and inactive calls. The calls are words filed in the database; no cut-off is given here.

By inhibition is commonly meant the relative decrease from the control value, in per cent. In general, IC50 refers to the point on the concentration scale where inhibition reaches its midpoint. Read a low IC50 as greater potency in that assay.

DNA topoisomerase 2-alpha (Homo sapiens), sequence (P11388 whole entry): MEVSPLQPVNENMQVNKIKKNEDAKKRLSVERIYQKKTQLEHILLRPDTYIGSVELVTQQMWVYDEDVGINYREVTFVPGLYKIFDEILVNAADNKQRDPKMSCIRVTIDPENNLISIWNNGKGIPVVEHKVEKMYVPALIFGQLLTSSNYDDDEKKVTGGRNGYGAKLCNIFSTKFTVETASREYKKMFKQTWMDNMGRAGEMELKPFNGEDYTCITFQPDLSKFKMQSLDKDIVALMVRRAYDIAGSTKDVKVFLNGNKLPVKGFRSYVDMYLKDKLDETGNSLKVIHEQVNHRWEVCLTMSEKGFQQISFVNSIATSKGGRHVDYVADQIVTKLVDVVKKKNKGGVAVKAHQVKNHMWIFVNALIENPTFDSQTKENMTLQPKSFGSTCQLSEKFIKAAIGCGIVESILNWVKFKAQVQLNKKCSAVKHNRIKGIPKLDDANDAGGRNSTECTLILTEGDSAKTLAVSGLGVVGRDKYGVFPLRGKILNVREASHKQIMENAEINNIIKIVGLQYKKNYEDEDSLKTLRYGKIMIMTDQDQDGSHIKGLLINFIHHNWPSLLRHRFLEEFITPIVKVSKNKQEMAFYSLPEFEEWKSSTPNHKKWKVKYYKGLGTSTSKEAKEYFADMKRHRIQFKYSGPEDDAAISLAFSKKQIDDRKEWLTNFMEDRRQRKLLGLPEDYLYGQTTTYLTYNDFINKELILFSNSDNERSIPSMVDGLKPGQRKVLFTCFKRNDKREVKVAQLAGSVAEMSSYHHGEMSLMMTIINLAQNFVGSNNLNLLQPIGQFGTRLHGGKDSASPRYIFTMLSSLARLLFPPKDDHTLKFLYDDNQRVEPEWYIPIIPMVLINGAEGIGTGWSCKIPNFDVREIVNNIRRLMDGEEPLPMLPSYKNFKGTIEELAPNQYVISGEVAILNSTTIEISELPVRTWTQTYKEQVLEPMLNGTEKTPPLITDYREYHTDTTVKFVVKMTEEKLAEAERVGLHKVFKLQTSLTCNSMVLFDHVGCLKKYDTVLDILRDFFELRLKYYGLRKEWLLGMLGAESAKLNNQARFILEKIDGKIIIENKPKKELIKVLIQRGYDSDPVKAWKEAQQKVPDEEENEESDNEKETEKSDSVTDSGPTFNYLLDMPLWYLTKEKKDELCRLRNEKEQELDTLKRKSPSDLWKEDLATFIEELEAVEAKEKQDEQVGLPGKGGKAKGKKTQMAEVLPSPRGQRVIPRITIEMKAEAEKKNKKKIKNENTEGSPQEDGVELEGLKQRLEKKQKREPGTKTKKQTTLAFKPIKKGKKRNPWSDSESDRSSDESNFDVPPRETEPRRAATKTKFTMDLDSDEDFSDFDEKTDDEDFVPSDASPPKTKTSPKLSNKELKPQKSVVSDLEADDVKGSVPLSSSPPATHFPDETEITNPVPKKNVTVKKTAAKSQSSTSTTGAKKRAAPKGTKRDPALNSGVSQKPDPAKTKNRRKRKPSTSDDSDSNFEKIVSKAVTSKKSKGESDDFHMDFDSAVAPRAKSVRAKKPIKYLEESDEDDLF

As to `CCCCCCCCCCNC(=O)CCC(=O)OCC(=O)[C@]1(O)Cc2c(O)c3c(c(O)c2[C@@H](O[C@H]2C[C@H](N)[C@H](O)[C@H](C)O2)C1)C(=O)c1c(OC)cccc1C3=O`, the “growth inhibition (GI)” value in the data set on MDA-MB-468 [1], in the data set with MDA-MB-361 [9], with HT-29 [13], with SK-OV-3 [15] and with CCRF-CEM [16] was “Active” throughout. Further, the inhibition at 1 µM with SK-OV-3 [2] was determined as 54%; in the data set on HT-29 [7] it was 60%; with MDA-MB-468 [8], 49%; with MDA-MB-361 [10], 66%; in the data set with CCRF-CEM [14], 69%. For the same compound, the inhibition result in the data set on HT-29 [3], in the data set with MDA-MB-361 [4], in the data set on CCRF-CEM [5], in the data set with MDA-MB-468 [6] and in the data set on SK-OV-3 [12] was “tde” throughout. Besides, it took 0.075 µM to reach half-maximal inhibition in the data set on CCRF-CEM [11] (IC50).
As to `CCCCCCCCCCCCCCCCNC(=O)CCC(=O)OCC(=O)[C@]1(O)Cc2c(O)c3c(c(O)c2[C@@H](O[C@H]2C[C@H](N)[C@H](O)[C@H](C)O2)C1)C(=O)c1c(OC)cccc1C3=O`, the “growth inhibition (GI)” value with MDA-MB-468 [1], in the data set on MDA-MB-361 [9], with HT-29 [13], with SK-OV-3 [15] and with CCRF-CEM [16] was “Active” in each case. In addition, the inhibition at 1 µM in the data set on SK-OV-3 [2] worked out at 54%; with HT-29 [7], 60%; in the data set on MDA-MB-468 [8], 49%; in the data set with MDA-MB-361 [10], 66%; in the data set on CCRF-CEM [14], 69%. The inhibition result with HT-29 [3], with MDA-MB-361 [4], in the data set with CCRF-CEM [5], in the data set on MDA-MB-468 [6] and in the data set with SK-OV-3 [12] was “tde” throughout. For the same compound, 0.075 µM corresponded to half-maximal inhibition in the data set with CCRF-CEM [11] (IC50).
On to `COc1cccc2c1C(=O)c1c(O)c3c(c(O)c1C2=O)C[C@@](O)(C(=O)CO)C[C@@H]3O[C@H]1C[C@H](N)[C@H](O)[C@H](C)O1` [DOXORUBICIN], for which the results for the half-maximal inhibitory concentration (IC50) with SK-OV-3 [17] and in the data set on CCRF-CEM [11] were 5 µM and 0.045 µM, respectively. In addition, the figures for the Drug uptake result in data set [18] and in data set [19] were “Active” and “Not Active”, respectively. The same compound registered an inhibition at 1 µM in the data set with MDA-MB-468 [20] of 69.1%. For the same compound, the inhibition result in [21] was “Active”. The same compound registered an Activity in the data set with SK-OV-3 [22] of 51.5%.
Take `CCCCCCCCCCCCNC(=O)CCC(=O)OCC(=O)[C@]1(O)Cc2c(O)c3c(c(O)c2[C@@H](O[C@H]2C[C@H](N)[C@H](O)[C@H](C)O2)C1)C(=O)c1c(OC)cccc1C3=O`: the “growth inhibition (GI)” value with MDA-MB-468 [1], in the data set with MDA-MB-361 [9], in the data set on HT-29 [13], with SK-OV-3 [15] and in the data set on CCRF-CEM [16] was “Active” throughout. Besides, the inhibition at 1 µM stood at 54% in the data set on SK-OV-3 [2]; 60% in the data set on HT-29 [7]; 49% in the data set with MDA-MB-468 [8]; 66% in the data set with MDA-MB-361 [10]; 69% in the data set on CCRF-CEM [14]. For the same compound, the inhibition result with HT-29 [3], in the data set with MDA-MB-361 [4], in the data set with CCRF-CEM [5], with MDA-MB-468 [6] and in the data set with SK-OV-3 [12] was “tde” each time. 0.075 µM corresponded to half-maximal inhibition with CCRF-CEM [11] (IC50).
As for `CCCCCCCCCCCCCCCC(=O)N[C@H]1C[C@H](O[C@H]2C[C@](O)(C(=O)CO)Cc3c(O)c4c(c(O)c32)C(=O)c2c(OC)cccc2C4=O)O[C@@H](C)[C@H]1O`, in data set [23], the inhibition result was “inactive”.
With `COc1cccc2c1C(=O)c1c(O)c3c(c(O)c1C2=O)C[C@@](O)(C(=O)COC(=O)CCC(=O)O)C[C@@H]3O[C@H]1C[C@H](N)[C@H](O)[C@H](C)O1`, the “growth inhibition (GI)” value in the data set on MDA-MB-468 [1], with MDA-MB-361 [9], in the data set on HT-29 [13], with SK-OV-3 [15] and in the data set with CCRF-CEM [16] was “Active” throughout. The inhibition at 1 µM worked out at 54% with SK-OV-3 [2]; 60% with HT-29 [7]; 49% in the data set on MDA-MB-468 [8]; 66% in the data set on MDA-MB-361 [10]; 69% in the data set with CCRF-CEM [14]. The inhibition entry with HT-29 [3], in the data set with MDA-MB-361 [4], in the data set with CCRF-CEM [5], in the data set on MDA-MB-468 [6] and in the data set on SK-OV-3 [12] was “tde” each time. The same compound came in with an IC50 with CCRF-CEM [11] of 0.075 µM.
As for `CCCCCCCCCCCCCCOC(=O)CCC(=O)OCC(=O)[C@]1(O)Cc2c(O)c3c(c(O)c2[C@@H](O[C@H]2C[C@H](N)[C@H](O)[C@H](C)O2)C1)C(=O)c1c(OC)cccc1C3=O`, the “growth inhibition (GI)” value with MDA-MB-468 [1], with MDA-MB-361 [9], in the data set with HT-29 [13], in the data set with SK-OV-3 [15] and in the data set on CCRF-CEM [16] was “Active” in each case. Also, the inhibition at 1 µM in the data set with SK-OV-3 [2] came out at 54%; with HT-29 [7] it was 60%; with MDA-MB-468 [8] it was 49%; in the data set with MDA-MB-361 [10], 66%; in the data set on CCRF-CEM [14] it was 69%. Further, the inhibition result with HT-29 [3], with MDA-MB-361 [4], with CCRF-CEM [5], in the data set on MDA-MB-468 [6] and in the data set on SK-OV-3 [12] was “tde” each time. In the data set with CCRF-CEM [11], this compound registered an IC50 of 0.075 µM.
